Measured values: ChEMBL document CHEMBL4270612, “Discovery of dual GyrB/ParE inhibitors active against Gram-negative bacteria” (Eur J Med Chem, 2018)
Converted amounts (≈) assume the structure as drawn.

How the values were obtained:
[1] = system: Staphylococcus aureus; test: Antibacterial activity against methicillin-resistant Staphylococcus aureus USA100 after 24 hrs by broth microdilution method; type: functional; settings: USA100, 24 h
Procedure, shortened: (§1)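 Broth microdilution per CLSI. Bacterial suspensions adjusted to 1×10^6 CFU/mL in cation-adjusted Mueller–Hinton broth, mixed 1:1 with 2-fold serial compound dilutions (final DMSO 2.5% v/v). Incubation 35 °C, 140 rpm, 24 h.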

[2] = system: Streptococcus pyogenes; test: Antibacterial activity against Streptococcus pyogenes ARC838 after 24 hrs by broth microdilution method; type: functional; settings: ARC838, 24 h
Procedure, shortened: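 Broth microdilution per CLSI. Bacterial suspension adjusted to 1×10^6 CFU/mL in cation-adjusted Mueller–Hinton broth and mixed 1:1 with 2-fold serial compound dilutions. Plates incubated at 35 °C with shaking at 140 rpm for 24 h.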

[3] = system: Enterobacter cloacae; test: Antibacterial activity against Enterobacter cloacae ARC3528 after 24 hrs by broth microdilution method; type: functional; settings: ARC3528, 24 h
Procedure, shortened: (§2)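 Broth microdilution per CLSI. Bacterial suspension adjusted to 1×10^6 CFU/mL in cation-adjusted Mueller–Hinton broth and mixed 1:1 with 2-fold serial compound dilutions. Final DMSO 2.5% v/v. Plates incubated at 35 °C with shaking at 140 rpm for 24 h.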

[4] = system: Staphylococcus aureus; test: Antibacterial activity against methicillin-resistant Staphylococcus aureus FQ-R after 24 hrs by broth microdilution method; type: functional; procedure, shortened: as §1
[5] = system: Acinetobacter baumannii; test: Antibacterial activity against Acinetobacter baumannii ARC3495 after 24 hrs by broth microdilution method; type: functional; settings: ARC3495, 24 h; procedure, shortened: as §2
[6] = system: Candida albicans; test: Antifungal activity against Candida albicans ATCC 90028 after 24 hrs by broth microdilution method; type: functional; settings: ATCC 90028, 24 h
[7] = system: Haemophilus influenzae; test: Antibacterial activity against Haemophilus influenzae ATCC 49247 after 24 hrs by broth microdilution method; type: functional; settings: ATCC 49247, 24 h; procedure, shortened: as §2
[8] = system: Klebsiella pneumoniae; test: Antibacterial activity against Klebsiella pneumoniae ARC1865 after 24 hrs by broth microdilution method; type: functional; settings: ARC1865, 24 h; procedure, shortened: as §2
[9] = system: Pseudomonas aeruginosa; test: Antibacterial activity against Pseudomonas aeruginosa PAO1 after 24 hrs by broth microdilution method; type: functional; settings: PAO1, 24 h; procedure, shortened: as §2
[10] = system: Escherichia coli; test: Antibacterial activity against Escherichia coli after 24 hrs by broth microdilution method; type: functional; procedure, shortened: as §2
[11] = Growth inhibition of human A549 cells; type: cell-based
[12] = system: Escherichia coli; test: Antibacterial activity against tolC deficient Escherichia coli after 24 hrs by broth microdilution method; type: functional
Procedure, shortened: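 Broth microdilution per CLSI guidelines. Inoculum adjusted to 1×10^6 CFU/mL in cation-adjusted Mueller–Hinton broth, added 1:1 to 2-fold serial compound dilutions; final DMSO 2.5% v/v. Plates incubated 35 °C, 140 rpm, 24 h.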

[13] = Dissociation constant, acidic pKa of compound by pH metric method; type: physicochemical
Procedure, shortened: (§3)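 Potentiometric (pH-metric) titration on an automated titrator, Gold Standard pH metric assay, run in triplicate.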

[14] = target: DNA topoisomerase 4 subunit B (Escherichia coli K-12, UniProt P20083); test: Inhibition of Escherichia coli ParE
DNA topoisomerase 4 subunit B, sequence (P20083 whole entry, the tested form may be a part): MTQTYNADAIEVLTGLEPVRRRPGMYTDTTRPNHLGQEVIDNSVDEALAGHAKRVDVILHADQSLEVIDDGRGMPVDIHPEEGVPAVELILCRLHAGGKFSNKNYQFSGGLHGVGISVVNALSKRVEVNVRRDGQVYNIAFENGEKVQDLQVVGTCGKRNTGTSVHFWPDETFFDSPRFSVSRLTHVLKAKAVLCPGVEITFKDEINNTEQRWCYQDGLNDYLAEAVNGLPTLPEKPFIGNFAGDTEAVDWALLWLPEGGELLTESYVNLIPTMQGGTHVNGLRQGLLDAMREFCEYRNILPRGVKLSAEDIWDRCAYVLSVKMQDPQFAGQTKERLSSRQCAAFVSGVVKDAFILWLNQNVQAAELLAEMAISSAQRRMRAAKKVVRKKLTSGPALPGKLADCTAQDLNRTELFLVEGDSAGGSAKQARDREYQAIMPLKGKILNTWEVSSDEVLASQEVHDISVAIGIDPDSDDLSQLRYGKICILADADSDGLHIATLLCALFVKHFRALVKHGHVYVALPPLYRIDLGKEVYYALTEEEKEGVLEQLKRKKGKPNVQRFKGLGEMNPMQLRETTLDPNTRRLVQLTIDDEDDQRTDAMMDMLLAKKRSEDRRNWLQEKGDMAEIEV

[15] = target: DNA gyrase subunit B (Escherichia coli, UniProt P0AES6); test: Inhibition of Escherichia coli GyrB (1 to 220 residues) expressed in Escherichia coli BL21(DE3)
[16] = Dissociation constant, basic pKa of compound by pH metric method; type: physicochemical; procedure, shortened: as §3
[17] = system: Pseudomonas aeruginosa; test: Antibacterial activity against Pseudomonas aeruginosa harboring MexABCDXY deletion mutant after 24 hrs by broth microdilution method; type: functional; procedure, shortened: as §1
[18] = Dissociation constant, pKa of compound by pH metric method; type: physicochemical; procedure, shortened: as §3

| SMILES | MIC [1] [µg/mL] | MIC [2] [µg/mL] | MIC [3] [µg/mL] | MIC [4] [µg/mL] | MIC [5] [µg/mL] | MIC [6] [µg/mL] | MIC [7] [µg/mL] | MIC [8] [µg/mL] | MIC [9] [µg/mL] | MIC [10] [µg/mL] | GI50 [11] [nM] | MIC [12] [µg/mL] | pKa [13] | IC50 [14] [nM] | IC50 [15] [nM] | pKa [16] | MIC [17] [µg/mL] | pKa [18] |
| --- | --- | --- | --- | --- | --- | --- | --- | --- | --- | --- | --- | --- | --- | --- | --- | --- | --- | --- |
| CC(=O)NC[C@H]1CN(c2ccc(N3CCOCC3)c(F)c2)C(=O)O1 [LINEZOLID] | 1 (≈ 2.96 µM) | 0.5 (≈ 1.48 µM) | > 64 | 0.5 (≈ 1.48 µM) | > 64 | > 64 | 4 (≈ 11.9 µM) | > 64 | – | – | – | – | – | – | – | – | – | – |
| CCNC(=O)Nc1cc(-c2nc(C(F)(F)F)cs2)c(-c2cc(C(=O)O)ccc2N2C3CCC2CN(C)C3)cn1 | – | – | – | – | – | – | – | – | 9 (≈ 16.1 µM) | 9 (≈ 16.1 µM) | > 25000 | 1.12 (≈ 2 µM) | 4.4 | 10 | 9 | 8.2 | 4.46 (≈ 7.96 µM) | – |
| CCNC(=O)Nc1cc(-c2nc(C(F)(F)F)cs2)c(-c2cc(C(=O)NS(C)(=O)=O)cnc2N2C3CCC2CN(C)C3)cn1 | – | – | – | – | – | – | – | – | > 50 | > 50 | – | > 50 | 3.2 | 9 | 8 | 7.6 | > 50 | – |
| CCNC(=O)Nc1cc(-c2nc(C(F)(F)F)cs2)c(-c2cc3ncccc3nc2N2CC3CCCC(C2)N3)cn1 | – | – | – | – | – | – | – | – | > 60 | 9.09 (≈ 16 µM) | > 50000 | 0.28 (≈ 0.492 µM) | – | 25 | 14 | – | 0.55 (≈ 0.967 µM) | 9.2 |
| CCNC(=O)Nc1cc(-c2nc(C(F)(F)F)cs2)c(-c2cnc3cccnc3c2)cn1 | – | – | – | – | – | – | – | – | > 25 | > 25 | – | 0.44 (≈ 0.99 µM) | – | 2010 | 4 | – | > 25 | – |
